ChEMBL document CHEMBL4038284, “Synthesis of novel quinoline-based 4,5-dihydro-1H-pyrazoles as potential anticancer, antifungal, antibacterial and antiprotozoal agents” (Eur J Med Chem, 2017)
Values after ≈ are worked out from the molar mass of the structure shown.

What was measured:
[1] = system: Escherichia coli; test: Antibacterial activity against Escherichia coli ATCC 25922 after 24 hrs by resazurin dye based microdilution assay; type: functional; details: ATCC 25922, 24 h
In short: (§1)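 MIC taken as the lowest concentration giving visible inhibition and/or by resazurin (1 mg/mL). Gentamicin was the control. Run in duplicate, repeated at least three times.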

[2] = system: Candida albicans; test: Growth inhibition of Candida albicans ATCC 10231 at 62.5 ug/ml incubated for 48 hrs under dark condition by broth microdilution method relative to control; type: functional; details: ATCC 10231, 48 h, read-out: GI
In short: (§2)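 CLSI M27-A3 broth microdilution in RPMI-1640, DMSO ≤1%. Inoculum 1-5 × 10^3 CFU/mL. Incubated 48 h at 30 °C, dark. % inhibition = 100 − (OD405 test − sterility control)/(OD405 growth control − sterility control), with growth and sterility control wells. Triplicate.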

[3] = system: Plasmodium falciparum; test: Antiplasmodial activity against chloroquine-sensitive Plasmodium falciparum 3D7 assessed as reduction in parasitic LDH activity after 48 hrs by Malstat reagent based […] method; type: functional; details: 3D7, 48 h
In short: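 Unsynchronized P. falciparum 3D7 at 0.5% parasitemia and 1% hematocrit in RPMI with 3% Albumax II. Exposed to 100, 25, 6.25 and 1.56 µg/mL for 48 h at 37 °C under 90% N2/5% CO2/5% O2. After three freeze-thaw cycles, LDH measured with Malstat and NBT/PES, 1 h in the dark, read at 650 nm. IC50 by Probit; triplicate, ≥2 experiments.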

[4] = system: Cryptococcus neoformans; test: Growth inhibition of Cryptococcus neoformans ATCC 32264 at 7.8 ug/ml incubated for 48 hrs under dark condition by broth microdilution method relative to control; type: functional; details: ATCC 32264, 48 h, read-out: GI; in short: as §2
[5] = system: Staphylococcus aureus; test: Antibacterial activity against vancomycin-intermediate Staphylococcus aureus after 24 hrs by resazurin dye based microdilution assay; type: functional; in short: as §1
[6] = system: Klebsiella pneumoniae; test: Antibacterial activity against carbapenemase positive Klebsiella pneumoniae BAA 1705 after 24 hrs by resazurin dye based microdilution assay; type: functional; details: BAA 1705, 24 h; in short: as §1
[7] = system: Candida albicans; test: Growth inhibition of Candida albicans ATCC 10231 at 125 ug/ml incubated for 48 hrs under dark condition by broth microdilution method relative to control; type: functional; details: ATCC 10231, 48 h, read-out: GI; in short: as §2
[8] = system: Leishmania panamensis; test: Antileshmanial activity against EpiR/GFP fused Leishmania panamensis MHOM/CO/87/UA140 intracellular amastigotes infected in human […] cells after 72 hrs by flow cytometric method; type: functional, cell-based; details: MHOM/CO/87/UA140, 72 h
In short: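 PMA-treated U-937 cells (3 × 10^5 cells/mL) infected with stationary-phase GFP L. panamensis promastigotes (15:1), 3 h at 34 °C, then washed. After 24 h, compounds added at 50, 12.5, 3.125 and 0.78 µg/mL for 72 h at 37 °C. EC50 by Probit; triplicate, two experiments.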

[9] = system: Candida albicans; test: Growth inhibition of Candida albicans ATCC 10231 at 3.4 ug/ml incubated for 48 hrs under dark condition by broth microdilution method relative to control; type: functional; details: ATCC 10231, 48 h, read-out: GI
[10] = system: Cryptococcus neoformans; test: Growth inhibition of Cryptococcus neoformans ATCC 32264 at 125 ug/ml incubated for 48 hrs under dark condition by broth microdilution method relative to control; type: functional; details: ATCC 32264, 48 h, read-out: GI; in short: as §2
[11] = system: Pseudomonas aeruginosa; test: Antibacterial activity against Pseudomonas aeruginosa ATCC 27853 after 24 hrs by resazurin dye based microdilution assay; type: functional; details: ATCC 27853, 24 h; in short: as §1
[12] = system: Staphylococcus aureus; test: Antibacterial activity against methicillin-resistant Staphylococcus aureus ATCC 43300 after 24 hrs by resazurin dye based microdilution assay; type: functional; details: ATCC 43300, 24 h
In short: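 Broth microdilution in Mueller Hinton broth, inoculum 5 × 10^5 – 8 × 10^5. Compound stocks diluted in MHB with 5% DMSO and 0.1% Tween 80. Incubation 24 h at 35-37 °C. MIC is the lowest concentration with visible growth inhibition and/or by resazurin (1 mg/mL) read-out. Gentamicin as control. Run in duplicate, replicated at least three times.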

[13] = system: Cryptococcus neoformans; test: Antifungal activity against Cryptococcus neoformans ATCC 32264 incubated for 48 hrs under dark condition by broth microdilution method; type: functional; details: ATCC 32264, 48 h
In short: (§3)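 CLSI M27-A3 broth microdilution in RPMI-1640, DMSO ≤1%, compounds at 250-0.98 µg/mL final. Inoculum 1-5 × 10^3 CFU/mL. Incubated 48 h at 30 °C in a moist dark chamber, read at OD405. MIC80 and MIC50 taken from % inhibition dose-response curves (mean ± SEM, triplicate). Amphotericin B was the positive control.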

[14] = system: Candida albicans; test: Growth inhibition of Candida albicans ATCC 10231 at 7.8 ug/ml incubated for 48 hrs under dark condition by broth microdilution method relative to control; type: functional; details: ATCC 10231, 48 h, read-out: GI; in short: as §2
[15] = system: U-937; test: Cytotoxicity against human U937 cells after 72 hrs by MTT assay; type: cell-based; details: u-937, 72 h
In short: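 Exponentially growing U-937 at 1 × 10^5 cells/mL in RPMI-1640 with 10% FBS were exposed to 200, 50, 12.5 and 3.125 µg/mL for 72 h at 37 °C, 5% CO2. MTT for 3 h, stopped with isopropanol/SDS, formazan read at 570 nm, blank-corrected. LC50 by Probit from % viability against untreated cells. Triplicate, at least two independent experiments.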

[16] = system: Neisseria gonorrhoeae; test: Antibacterial activity against beta lactamase positive Neisseria gonorrhoeae ATCC 31426 by oxidase test; type: functional
In short: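 Agar dilution MIC on GC agar with 1% isovitalex containing increasing compound concentrations. Plates inoculated with about 1×10^4 CFU (5 µL). MIC is the lowest concentration that inhibited growth, with growth confirmed by oxidase test. Run in duplicate, repeated at least three times.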

[17] = system: Cryptococcus neoformans; test: Growth inhibition of Cryptococcus neoformans ATCC 32264 at 3.4 ug/ml incubated for 48 hrs under dark condition by broth microdilution method relative to control; type: functional; details: ATCC 32264, 48 h, read-out: GI
[18] = system: Candida albicans; test: Growth inhibition of Candida albicans ATCC 10231 at 250 ug/ml incubated for 48 hrs under dark condition by broth microdilution method relative to control; type: functional; details: ATCC 10231, 48 h, read-out: GI; in short: as §2
[19] = system: Cryptococcus neoformans; test: Growth inhibition of Cryptococcus neoformans ATCC 32264 at 31.25 ug/ml incubated for 48 hrs under dark condition by broth microdilution method relative to control; type: functional; details: ATCC 32264, 48 h, read-out: GI; in short: as §2
[20] = system: Candida albicans; test: Antifungal activity against Candida albicans ATCC 10231 incubated for 48 hrs under dark condition by broth microdilution method; type: functional; details: ATCC 10231, 48 h; in short: as §3
[21] = system: Klebsiella pneumoniae; test: Antibacterial activity against ESBL positive Klebsiella pneumoniae ATCC 700603 after 24 hrs by resazurin dye based microdilution assay; type: functional; details: Klebsiella pneumoniae, 700603, 24 h; in short: as §1
[22] = system: Candida albicans; test: Growth inhibition of Candida albicans ATCC 10231 at 15.62 ug/ml incubated for 48 hrs under dark condition by broth microdilution method relative to control; type: functional; details: ATCC 10231, 48 h, read-out: GI; in short: as §2
[23] = system: Cryptococcus neoformans; test: Growth inhibition of Cryptococcus neoformans ATCC 32264 at 250 ug/ml incubated for 48 hrs under dark condition by broth microdilution method relative to control; type: functional; details: ATCC 32264, 48 h, read-out: GI; in short: as §2
[24] = system: Candida albicans; test: Growth inhibition of Candida albicans ATCC 10231 at 31.25 ug/ml incubated for 48 hrs under dark condition by broth microdilution method relative to control; type: functional; details: ATCC 10231, 48 h, read-out: GI; in short: as §2
[25] = system: Cryptococcus neoformans; test: Growth inhibition of Cryptococcus neoformans ATCC 32264 at 62.5 ug/ml incubated for 48 hrs under dark condition by broth microdilution method relative to control; type: functional; details: ATCC 32264, 48 h, read-out: GI; in short: as §2
[26] = system: Cryptococcus neoformans; test: Growth inhibition of Cryptococcus neoformans ATCC 32264 at 15.62 ug/ml incubated for 48 hrs under dark condition by broth microdilution method relative to control; type: functional; details: ATCC 32264, 48 h, read-out: GI; in short: as §2
[27] = system: Staphylococcus aureus; test: Antibacterial activity against methicillin-sensitive Staphylococcus aureus ATCC 25923 after 24 hrs by resazurin dye based microdilution assay; type: functional; details: ATCC 25923, 24 h; in short: as §1
[28] = system: Trypanosoma cruzi; test: Antitrypanosomal activity against Trypanosoma cruzi Tulahuen intracellular amastigote harboring LacZ infected in human U937 cells after 72 hrs by CPRG/Nonidet reagent based spectrophotometric method; type: functional, cell-based; details: U-937, 72 h
In short: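 U-937 cells at 2.5 × 10^5 cells/mL in RPMI-1640 with 10% serum and 0.1 µg/mL PMA were infected with β-galactosidase-transfected Tulahuen epimastigotes at 5 parasites per cell. Infected cells were exposed to 50, 12.5, 3.125 and 0.78 µg/mL for 72 h. CPRG (100 uM) and 0.1% Nonidet P-40 were added for 3 h, read at 570 nm. EC50 by Probit. Triplicate, at least two experiments; benznidazole as reference.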

SMILES	MIC [1] [µg/mL]	inhibition of growth at 62.5 µg/mL [2] [%]	EC50 [3] [µg/mL]	inhibition of growth at 7.8 µg/mL [4] [%]	MIC [5] [µg/mL]	MIC [6] [µg/mL]	inhibition of growth at 125 µg/mL [7] [%]	EC50 [8] [µg/mL]	inhibition of growth at 3.4 µg/mL [9] [%]	inhibition of growth at 125 µg/mL [10] [%]	MIC [11] [µg/mL]	MIC [12] [µg/mL]	MIC50 [13] [µg/mL]	MIC80 [13] [µg/mL]	inhibition of growth at 7.8 µg/mL [14] [%]	LC50 [15] [µg/mL]	MIC [16] [µg/mL]	inhibition of growth at 3.4 µg/mL [17] [%]	inhibition of growth at 250 µg/mL [18] [%]	inhibition of growth at 31.25 µg/mL [19] [%]	other results
O=C(/C=C/c1cccc(Nc2ccnc3cc(Cl)ccc23)c1)c1ccccc1	> 1000	36.2	10.3 (≈ 26.7 µM)	25.6	> 1000	> 1000	36.7	2.54 (≈ 6.6 µM)	21.5	89.5	> 1000	> 1000	31.2 (≈ 81.2 µM)	62.5 (≈ 162 µM)	25.2	1.5 (≈ 3.9 µM)	> 1000	17.9	43.5	52.5	MIC50 [20]: ≥ 250 µg/mL; MIC80 [20]: ≥ 250 µg/mL; MIC [21]: > 1000 µg/mL; inhibition of growth at 15.62 µg/mL [22]: 27.7%; inhibition of growth at 250 µg/mL [23]: 100%; inhibition of growth at 31.25 µg/mL [24]: 31.7%; inhibition of growth at 62.5 µg/mL [25]: 80.8%; inhibition of growth at 15.62 µg/mL [26]: 32.3%; MIC [27]: > 1000 µg/mL; EC50 [28]: > 0.8 µg/mL
Clc1ccc2c(Nc3cccc(C4CC(c5ccc(Br)cc5)=NN4c4ccccc4)c3)ccnc2c1 (stereo not given)	> 1000	12.6	5.54 (≈ 10 µM)	7.67	> 1000	> 1000	26.3	3.59 (≈ 6.48 µM)	3.09	20.1	> 1000	> 1000	≥ 250	≥ 250	4.31	9.2 (≈ 16.6 µM)	> 1000	3.29	44.9	11.8	MIC50 [20]: ≥ 250 µg/mL; MIC80 [20]: ≥ 250 µg/mL; MIC [21]: > 1000 µg/mL; inhibition of growth at 15.62 µg/mL [22]: 8.46%; inhibition of growth at 250 µg/mL [23]: 45.1%; inhibition of growth at 31.25 µg/mL [24]: 9.65%; inhibition of growth at 62.5 µg/mL [25]: 20%; inhibition of growth at 15.62 µg/mL [26]: 7.94%; MIC [27]: > 1000 µg/mL; EC50 [28]: 6.67 µg/mL (≈ 12 µM)
